This is an account of results in article PMC4893919 (Molecular cancer therapeutics, 2016).

Experiment [1] relates to A375 cells. Briefly: Colony formation assay, A375. It is filed as cell-based, human. The following applies: for inhibition of colony formation: 21 days. Put shortly: (§1)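 A375 or A375-R cells were grown in 24-well plates with treatment for 21 days, with drug-containing medium renewed every three days. Colonies were stained with 0.1% crystal violet in PBS. Dye was extracted with 20% acetic acid and absorbance read at 595 nm. Values are colony formation relative to control, n = 4.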

Experiment [2] has as its system A375 cells. Briefly: Cell cycle analysis, A375. The conditions noted are these: A375, 24 h. It is filed as cell-based, human. Put shortly:
(§2)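 Cells were synchronised in medium with 1% FBS for 12 h, then given fresh 10% FBS medium with vehicle or test compound for 24 h. Adherent and floating cells were pooled, fixed overnight in ice-cold 70% ethanol at 4°C, and stained with propidium iodide/RNase A for 30 min at room temperature in the dark. Cells were then analysed by flow cytometry.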

For experiment [3], the system named is A375 cells. The experiment can be described thus: ROS measurement, A375. It is filed as cell-based, human. The following applies: A375, 5 µM, 2 h.
Experiment [4] relates to A375 cells. Briefly: Apoptosis detection. The following applies: A375, 72 h. It is filed as cell-based, human. Put shortly: (§3)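 Cells were seeded in 6-well plates and exposed to vehicle or test compound for 72 h. Apoptotic cells were scored by Annexin V-FITC plus propidium iodide double staining and flow cytometry.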
The subject of experiment [5] is SK-MEL-2 (NRAS mutation). Briefly: MTT cell viability assay, SK-MEL-2. The conditions noted are these: read-out: IC50, SK-MEL-2 (NRAS mutation); 24 h treatment, human cell line. It is filed as cell-based. Put shortly:
(§4)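 Cells were seeded in 96-well plates overnight, then exposed to test compound for 24 h at concentrations up to 10 μM. Growth was read by MTT as OD570. Viability was expressed relative to vehicle (0.5% DMSO) set as 100%, and IC50 was derived from this.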

Experiment [6] concerns A375-R cells (acquired vemurafenib resistance). The experiment can be described thus: MTT cell viability assay, A375-R. It is filed as cell-based, human. Background: Tetrazolium dyes change colour on reduction, which living cells bring about.
The test system of experiment [7] is A375 xenografts. Briefly: A375 xenograft tumor model. It is filed as in vivo, NOD/SCID mice. Put shortly:
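A375 cells (3×10^6) were injected subcutaneously into the flanks of 6-week-old female NOD/SCID mice. At about 50 mm³, mice were randomised, n = 8 per group. Dosing was PLX4032 20 mg/kg/day and test compound 20 mg/kg every two days. Combination arms alternated test compound (20 mg/kg every four days) with PLX4032 (20 mg/kg every two days). Volume (a×b²×0.5) was measured every three days. Tumours were dissected and weighed. TGI compared volume change with vehicle.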

Experiment [8] concerns A375-R cells. Briefly: Cell cycle analysis, A375-R. It is filed as cell-based, human. Put shortly:
as §2

Experiment [9] concerns A375-R xenografts (acquired vemurafenib resistance). The experiment can be described thus: A375-R xenograft tumor model. It is filed as in vivo, NOD/SCID mice. Put shortly:
(§5)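 Female NOD/SCID mice, 6 weeks old, received 3×10^6 A375-R or A2058 cells subcutaneously in the flank. Treatment began at about 50 mm³ tumour volume, with 8 mice per randomised group. Doses were PLX4032 75 mg/kg/day and test compound 20 mg/kg every two days; combination arms alternated the two, each every two days. Tumour volume (a×b²×0.5) and body weight were recorded every three days. TGI used initial-to-final volume change versus vehicle.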

Experiment [10] has as its system Melanocyte (Normal cells). The experiment can be described thus: MTT cell viability assay, normal melanocytes. It is filed as cell-based. The following applies: read-out: IC50, Melanocyte (Normal cells); 24 h treatment, human cells. The gist of the method:
as §4

Experiment [11] concerns A375 (BRAF mutation). The experiment can be described thus: MTT cell viability assay, A375. It is filed as cell-based, human.
Experiment [12] relates to A2058 (BRAF mutation). Briefly: MTT cell viability assay, A2058. It is filed as cell-based. The following applies: read-out: IC50, A2058 (BRAF mutation); 24 h treatment, human cell line. The gist of the method:
as §4

For experiment [13], the system named is A375-R cells. The experiment can be described thus: Colony formation assay, A375-R. It is filed as cell-based, human. The conditions noted are these: 21 days. Put shortly:
as §1

For experiment [14], the system named is MeWo (No NRAS or BRAF mutation). The experiment can be described thus: MTT cell viability assay, MeWo. It is filed as cell-based. The conditions noted are these: read-out: IC50, MeWo (No NRAS or BRAF mutation); 24 h treatment, human cell line. Put shortly: as §4
Experiment [15] deals with B16-F10 (NRAS mutation). The experiment can be described thus: MTT cell viability assay, B16-F10. The following applies: read-out: IC50, B16-F10 (NRAS mutation); 24 h treatment, mouse cell line. It is filed as cell-based. The gist of the method: as §4
Experiment [16] concerns A375-R cells. Briefly: ROS measurement, A375-R. It is filed as cell-based, human. The following applies: 5 µM, 2 h.
The test system of experiment [17] is metastatic melanoma. The following applies: cited from earlier work.
In experiment [18] the test system is A2058 xenografts (intrinsic vemurafenib resistance). Briefly: A2058 xenograft tumor model. The following applies: 75 mg/kg/day, 24 doses in total. It is filed as in vivo, NOD/SCID mice. The gist of the method:
as §5

Experiment [19] has as its system A375-R cells. The experiment can be described thus: Apoptosis detection, A375-R. It is filed as cell-based, human. Put shortly:
as §3

Setting [20] is: 20 mg/kg/every two days, 12 doses in total.
The mark [21] stands for this setting: read-out: IC50, A375 (BRAF mutation), 24 h treatment, human cell line.
[22] abbreviates: 20 mg/kg/day, 24 doses in total.

Several values for one entry are separate records, joined by “and”; a condition that tells them apart may be missing. Equal entries are not always repeated. Where two headings read alike, the source gives them in different places.

A word on the IC50: it is the point on the concentration scale where inhibition reaches its midpoint. Turning to `C=C(C)C(=O)O[C@H]1CC2=C[C@@H](C/C(C)=C/[C@H]3OC(=O)C(=C)[C@H]13)OC2=O` [DET, deoxyelephantopin], the results for the “inhibition of colony formation” value in [1] (1 µM), in experiment [1] (2.5 µM) and in experiment [1] (5 µM) were 38%, 65% and 91%, respectively. The “effect on cell-cycle distribution” value is recorded as “induced G2/M-phase arrest” in [2] and “G2/M-phase cell-cycle arrest” in experiment [8]. In addition, the “increase of ROS level” value in experiment [3] and in experiment [16] was “more than 2 fold” each time. In experiment [4], the apoptosis is given as ≤ 67.8%. The IC50 is > 10 µM in experiment [5]; > 10 µM in [10]; 6 µM and 5.9 µM in experiment [11] (setting [21]); > 10 µM in experiment [12]; > 10 µM in [14]; 6 ± 0.13 µM in experiment [15]. For the same compound, in [6] (2 µM, 72 h), the “inhibition of A375-R cell viability” value is given as 65%. Moreover, in experiment [7] (setting [20]), the “reduction of tumor mass” value is recorded as 47.5%. In addition, the “tumor growth inhibition (TGI)” value in experiment [7] (setting [20]) came out at 71.0%; in experiment [9] (A375-R, 20 mg/kg/every two days, 12 doses in total), 31.2%. Further, the “inhibition of A375 cell viability” value in [11] (2 µM, 72 h) was determined as 55%. The “effect on colony formation of A375-R cells” value in experiment [13] is listed as “inhibited colony formation”.

Consider `C=C1C(=O)OC2CC3=C[C@@H](C/C(C)=C/C(O)[C@H]12)OC3=O` (stereo partly shown) [DETD-3], for which the IC50 in experiment [5], in experiment [10], in [11] (setting [21]), in experiment [12], in experiment [14] and in [15] was > 10 µM each time.

Turning to `C=C1C(=O)OC2CC3=C[C@@H](C/C(C)=C/C(OC(=O)/C(C)=C/CC)[C@H]12)OC3=O` (stereo partly shown) [DETD-5], the IC50 in [5] was 7.8 ± 0.14 µM; in experiment [10], > 10 µM; in experiment [11] (setting [21]) it was 4.1 ± 0.15 µM; in experiment [12] it was 5.8 ± 0.08 µM; in experiment [14], > 10 µM; in experiment [15] it was 4.7 ± 0.03 µM.

As for `C=C1C(=O)OC2CC3=C[C@@H](C/C(C)=C/C(OC(=O)C(C)CC)[C@H]12)OC3=O` (stereo partly shown) [DETD-13], the IC50 in experiment [5] is > 10 µM; in [10] it was > 10 µM; in experiment [11] (setting [21]), > 10 µM; in experiment [12] it was > 10 µM; in experiment [14] it was > 10 µM; in [15], 7.1 ± 0.09 µM.

As to `C=C1C(=O)OC2CC3=C[C@@H](C/C(C)=C/C(OC(C)=O)[C@H]12)OC3=O` (stereo partly shown) [DETD-17], the IC50 in experiment [5], in experiment [10], in [11] (setting [21]), in [12], in experiment [14] and in experiment [15] was > 10 µM in each case.

`C=C(CC)C(=O)OC1/C=C(\C)C[C@@H]2C=C(CC3OC(=O)C(=C)[C@@H]13)C(=O)O2` (stereo partly shown) [DETD-19]: the IC50 in experiment [5] is > 10 µM; in experiment [10], > 10 µM; in [11] (setting [21]), > 10 µM; in [12], > 10 µM; in experiment [14], > 10 µM; in [15], 7.8 ± 0.28 µM.

Consider `C=C1C(=O)OC2CC3=C[C@@H](C/C(C)=C/C(OC(=O)/C=C/C)[C@H]12)OC3=O` (stereo partly shown) [DETD-24], for which the half-maximal inhibitory concentration (IC50) in experiment [5], in experiment [10], in [11] (setting [21]), in experiment [12], in [14] and in [15] was > 10 µM throughout.

Turning to `C=C1C(=O)OC2CC3=C[C@@H](C/C(C)=C/C(OC(=O)c4ccccc4)[C@H]12)OC3=O` (stereo partly shown) [DETD-31], the IC50 in [5] was > 10 µM; in experiment [10], > 10 µM; in experiment [11] (setting [21]), 4.3 ± 0.62 µM; in experiment [12], > 10 µM; in [14], > 10 µM; in [15] it was 2.9 ± 0.78 µM.

Take `C=C1C(=O)OC2CC3=C[C@@H](C/C(C)=C/C(OC(=O)c4ccc(C)cc4)[C@H]12)OC3=O` (stereo partly shown) [DETD-33]: the IC50 in experiment [5] was 5.9 ± 0.2 µM; in experiment [10], > 10 µM; in [11] (setting [21]) it was 2.9 ± 0.26 µM; in experiment [12] it was 4.2 ± 0.09 µM; in [14] it was 6.7 ± 0.22 µM; in experiment [15], 2.2 ± 0.29 µM.

Regarding `C=C1C(=O)OC2CC3=C[C@@H](C/C(C)=C/C(OC(=O)Cc4ccccc4)[C@H]12)OC3=O` (stereo partly shown) [DETD-43], the IC50 in experiment [5] is 8.2 ± 0.27 µM; in experiment [10] it was > 10 µM; in [11] (setting [21]), 3.6 ± 0.25 µM; in [12] it was 8.7 ± 0.33 µM; in experiment [14], > 10 µM; in experiment [15], 7.4 ± 0.48 µM.

On to `CC(=O)N[C@@H](CS)C(=O)O` [NAC, N-acetyl-L-cysteine, reference compound], for which the “effect on A375-R cell viability” value in experiment [6] (5 mM alone) is recorded as “did not affect”. The “effect on A375 cell viability” value in experiment [11] (5 mM alone) is listed as “did not affect”.

For orientation: inhibition means the change of the read-out against control, counted positive when it falls. Consider `CCCS(=O)(=O)Nc1ccc(F)c(C(=O)c2c[nH]c3ncc(-c4ccc(Cl)cc4)cc23)c1F` [PLX4032, vemurafenib, reference compound], for which, in [17] (melanoma patients), the “average time to relapse after therapy” value is ≤ 7 months. Further, the inhibition at 0.1 µM in experiment [1] (Homo sapiens, A-375, 504 h, read-out: inhibition of colony formation) was found to be 55%. Moreover, the “effect on cell-cycle distribution” value is on record as “G1-phase cell-cycle arrest” in experiment [2] and “no effect” in experiment [8]. Besides, the anti-tumor activity entry was “no anti-tumor activity” in experiment [18] and “no anti-tumor activity” in [9] (A375-R xenograft, 75 mg/kg/day, 24 doses in total). The apoptosis in experiment [4] is reported as 10.4%; in experiment [19], “no effect”. The IC50 in [6] (Homo sapiens, 72 h, read-out: IC50 on A375-R cells) was 7.34 µM; in experiment [11] (Homo sapiens, A-375, 72 h, read-out: IC50 on A375 cells) it was 0.07 µM. Besides, the “fold less sensitive, A375-R compared to parental cell line” value in experiment [6] (IC50 A375-R vs A375) is given as 100 fold. The “reduction of tumor mass” value in [7] (setting [22]) turned out to be 71.9%. Besides, in experiment [7] (setting [22]), the “tumor growth inhibition (TGI)” value is recorded as 87.4%. Moreover, the “effect on colony formation of A375-R cells” value in [13] is “no inhibitory effect”.

Regarding `CN(C)/N=N/c1[nH]cnc1C(N)=O` [dacarbazine], in experiment [17] (metastatic melanoma), the complete response entry was “less than 5%”.
